Measured values published in ChEMBL document CHEMBL4425111, “Optically Pure, Structural, and Fluorescent Analogues of a Dimeric Y4 Receptor Agonist Derived by an Olefin Metathesis Approach” (J Med Chem, 2016).

How the values were obtained:
[1] = target: T1, Neuropeptide Y receptor type 4 (Homo sapiens, UniProt P50391); assay: Agonist activity at GFP-tagged neuropeptide Y4R (unknown origin) expressed in HEK293T cells assessed as beta-arrestin2 recruitment measured after 60 mins by H33342 staining-based imaging method; format: cell-based
T1 sequence (P50391 whole entry): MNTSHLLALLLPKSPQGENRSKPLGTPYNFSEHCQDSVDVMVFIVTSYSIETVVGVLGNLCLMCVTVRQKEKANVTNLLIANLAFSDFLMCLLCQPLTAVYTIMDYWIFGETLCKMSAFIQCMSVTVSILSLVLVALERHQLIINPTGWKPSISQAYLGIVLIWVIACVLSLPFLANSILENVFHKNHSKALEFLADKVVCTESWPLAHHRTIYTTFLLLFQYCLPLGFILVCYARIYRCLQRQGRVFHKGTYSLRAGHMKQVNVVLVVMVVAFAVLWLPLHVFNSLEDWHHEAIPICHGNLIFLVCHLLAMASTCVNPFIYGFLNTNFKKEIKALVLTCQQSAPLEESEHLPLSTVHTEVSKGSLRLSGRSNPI

[2] = target: T1, Neuropeptide Y receptor type 4; assay: Agonist activity at GFP-tagged neuropeptide Y4R (unknown origin) expressed in HEK293T cells assessed as beta-arrestin2 recruitment measured after 60 mins by H33342 staining-based imaging method relative to PP; format: cell-based
How it was run: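 Y4R–β-arrestin2 BiFC cell lines were seeded on poly-D-lysine plates and tested 24 h later. Ligands (10^-10–10^-6 M, duplicate wells) were applied in HBSS/0.1% BSA for 60 min at 37°C. Cells were fixed with 3% paraformaldehyde (10 min, 21°C) and nuclei stained with H33342. Confocal images were taken at 405/488 nm, and internal YFP granules ≥3 µm were counted against vehicle or 100 nM PP thresholds.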

[3] = target: T1, Neuropeptide Y receptor type 4; assay: Displacement of [Lys2(sCy5),Arg4]-BVD-15 from C-terminal GFP-tagged neuropeptide Y4R (unknown origin) expressed in human 293TR cells measured after 30 mins by fluorescence analysis; format: cell-based
[4] = Cellular uptake in human 293T-rex cells expressing C-terminal GFP-tagged neuropeptide Y4R measured after 30 mins by fluorescence analysis; format: ADME, cell-based; conditions: hek-293t, 0.5 h
How it was run: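 293TR Y4-GFP cells, induced with 1 µg/ml tetracycline for 18–21 h, were incubated with sCy5-labelled peptide for 30 min at 37°C in HBSS/0.1% BSA with H33342. Controls were uninduced cells and 1 µM PP competition. Surface and intracellular sCy5 fluorescence was imaged by confocal platereader.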

Homo sapiens = organism: Homo sapiens; assay: Selectivity ratio of IC50 for GFP-tagged neuropeptide Y1R (unknown origin) expressed in HEK293T cells to IC50 for C-terminal GFP-tagged neuropeptide Y4R (unknown origin) expressed in human 293TR cells; format: cell-based
How it was run: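 Whole-cell competition binding used tetracycline-induced 293TR cells expressing Y1-GFP or Y4-GFP. Cells were exposed to competitor for 2 min, then to sCy5-labelled tracer (10 nM for Y1R, 100 nM for Y4R) for 30 min at 37°C.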

[5] = target: T1, Neuropeptide Y receptor type 4; assay: Agonist activity at GFP-tagged neuropeptide Y4R (unknown origin) expressed in HEK293T cells assessed as beta-arrestin2 recruitment at 1 uM measured after 60 mins by H33342 staining-based imaging method relative to PP; format: cell-based
How it was run: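 Y4R–β-arrestin2 BiFC cells were stimulated in HBSS/0.1% BSA for 60 min at 37°C, then fixed with 3% paraformaldehyde and stained with H33342. Complemented YFP was imaged by confocal platereader and quantified by granularity analysis with vehicle or 100 nM PP controls. Where agonist activity was not significant, the response at 1 µM peptide was reported.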

| SMILES | EC50 ([1]; read-out: pEC50 (converted)) [nM] | Rmax [2] [%] | IC50 ([3]; read-out: pIC50 (converted)) [nM] | Drug uptake [4] | EC50 ([1]; read-out: EC50) [nM] | IC50 ([3]; read-out: IC50) [nM] | Rmax [5] [%] | Ratio IC50 (Homo sapiens) |
| --- | --- | --- | --- | --- | --- | --- | --- | --- |
| CCN(CC)c1ccc2c(-c3ccccc3C(=O)N3CCN(C(=O)CCC(=O)N[C@H](C/C=C\C[C@@H](N)C(=O)N[C@@H](Cc4ccc(O)cc4)C(=O)N[C@@H](CCCNC(=N)N)C(=O)N[C@@H](CC(C)C)C(=O)N[C@@H](CCCNC(=N)N)C(=O)N[C@@H](Cc4ccc(O)cc4)C(N)=O)C(=O)N[C@@H](Cc4ccc(O)cc4)C(=O)N[C@@H](CCCNC(=N)N)C(=O)N[C@@H](CC(C)C)C(=O)N[C@@H](CCCNC(=N)N)C(=O)N[C@@H](Cc4ccc(O)cc4)C(N)=O)CC3)c3ccc(=[N+](CC)CC)cc-3oc2c1 | 3.72 | 39.3 | 70.8 |  |  |  |  |  |
| CCN1\C(=C/C=C/C=C/C2=[N+](CCCCCC(=O)N[C@H](CCCC[C@@H](N)C(=O)N[C@@H](Cc3ccc(O)cc3)C(=O)N[C@@H](CCCNC(=N)N)C(=O)N[C@@H](CC(C)C)C(=O)N[C@@H](CCCNC(=N)N)C(=O)N[C@@H](Cc3ccc(O)cc3)C(N)=O)C(=O)N[C@@H](Cc3ccc(O)cc3)C(=O)N[C@@H](CCCNC(=N)N)C(=O)N[C@@H](CC(C)C)C(=O)N[C@@H](CCCNC(=N)N)C(=O)N[C@@H](Cc3ccc(O)cc3)C(N)=O)c3ccc(S(=O)(=O)O)cc3C2(C)C)C(C)(C)c2cc(S(=O)(=O)[O-])ccc21 | 33.1 | 65.6 |  | Dose-dependent effect |  |  |  |  |
| CCN1\C(=C/C=C/C=C/C2=[N+](CCCCCC(=O)N[C@@H](CCCC[C@H](N)C(=O)N[C@@H](Cc3ccc(O)cc3)C(=O)N[C@@H](CCCNC(=N)N)C(=O)N[C@@H](CC(C)C)C(=O)N[C@@H](CCCNC(=N)N)C(=O)N[C@@H](Cc3ccc(O)cc3)C(N)=O)C(=O)N[C@@H](Cc3ccc(O)cc3)C(=O)N[C@@H](CCCNC(=N)N)C(=O)N[C@@H](CC(C)C)C(=O)N[C@@H](CCCNC(=N)N)C(=O)N[C@@H](Cc3ccc(O)cc3)C(N)=O)c3ccc(S(=O)(=O)O)cc3C2(C)C)C(C)(C)c2cc(S(=O)(=O)[O-])ccc21 | 95.5 | 56.6 |  | Dose-dependent effect |  |  |  |  |
| CCN(CC)c1ccc2c(-c3ccccc3C(=O)N3CCN(C(=O)CCC(=O)N[C@@H](C/C=C\C[C@H](N)C(=O)N[C@@H](Cc4ccc(O)cc4)C(=O)N[C@@H](CCCNC(=N)N)C(=O)N[C@@H](CC(C)C)C(=O)N[C@@H](CCCNC(=N)N)C(=O)N[C@@H](Cc4ccc(O)cc4)C(N)=O)C(=O)N[C@@H](Cc4ccc(O)cc4)C(=O)N[C@@H](CCCNC(=N)N)C(=O)N[C@@H](CC(C)C)C(=O)N[C@@H](CCCNC(=N)N)C(=O)N[C@@H](Cc4ccc(O)cc4)C(N)=O)CC3)c3ccc(=[N+](CC)CC)cc-3oc2c1 | 5.5 | 29.2 | 69.2 |  |  |  |  |  |
| CC(C)C[C@H](NC(=O)[C@H](CCCNC(=N)N)NC(=O)[C@H](Cc1ccc(O)cc1)NC(=O)[C@H](N)C/C=C\C[C@@H](N)C(=O)N[C@@H](Cc1ccc(O)cc1)C(=O)N[C@@H](CCCNC(=N)N)C(=O)N[C@@H](CC(C)C)C(=O)N[C@@H](CCCNC(=N)N)C(=O)N[C@@H](Cc1ccc(O)cc1)C(N)=O)C(=O)N[C@@H](CCCNC(=N)N)C(=O)N[C@@H](Cc1ccc(O)cc1)C(N)=O | 38 | 61 | 24 |  |  |  |  |  |
| CC(C)C[C@H](NC(=O)[C@H](CCCNC(=N)N)NC(=O)[C@H](Cc1ccc(O)cc1)NC(=O)[C@@H](N)C/C=C\C[C@H](N)C(=O)N[C@@H](Cc1ccc(O)cc1)C(=O)N[C@@H](CCCNC(=N)N)C(=O)N[C@@H](CC(C)C)C(=O)N[C@@H](CCCNC(=N)N)C(=O)N[C@@H](Cc1ccc(O)cc1)C(N)=O)C(=O)N[C@@H](CCCNC(=N)N)C(=O)N[C@@H](Cc1ccc(O)cc1)C(N)=O | 30.2 | 44.5 | 132 |  |  |  |  | 3.7 |
| CCN(CC)c1ccc2c(-c3ccccc3C(=O)N3CCN(C(=O)CCC(=O)N[C@@H](CCCC[C@H](N)C(=O)N[C@@H](Cc4ccc(O)cc4)C(=O)N[C@@H](CCCNC(=N)N)C(=O)N[C@@H](CC(C)C)C(=O)N[C@@H](CCCNC(=N)N)C(=O)N[C@@H](Cc4ccc(O)cc4)C(N)=O)C(=O)N[C@@H](Cc4ccc(O)cc4)C(=O)N[C@@H](CCCNC(=N)N)C(=O)N[C@@H](CC(C)C)C(=O)N[C@@H](CCCNC(=N)N)C(=O)N[C@@H](Cc4ccc(O)cc4)C(N)=O)CC3)c3ccc(=[N+](CC)CC)cc-3oc2c1 |  |  | 70.8 |  |  |  | 15.9 |  |

More lines, main results first:

| EC50 ([1]; read-out: pEC50 (converted)) [nM] | Rmax [2] [%] | IC50 ([3]; read-out: pIC50 (converted)) [nM] | Drug uptake [4] | EC50 ([1]; read-out: EC50) [nM] | IC50 ([3]; read-out: IC50) [nM] | Rmax [5] [%] | SMILES | Ratio IC50 (Homo sapiens) |
| --- | --- | --- | --- | --- | --- | --- | --- | --- |
| > 316 | 49.1 | 93.3 |  |  |  |  | COC(=O)[C@H](Cc1ccc(O)cc1)NC(=O)[C@H](CCCNC(=N)N)NC(=O)[C@H](CC(C)C)NC(=O)[C@H](CCCNC(=N)N)NC(=O)[C@H](Cc1ccc(O)cc1)NC(=O)[C@@H](N)CCCC[C@H](N)C(=O)N[C@@H](Cc1ccc(O)cc1)C(=O)N[C@@H](CCCNC(=N)N)C(=O)N[C@@H](CC(C)C)C(=O)N[C@@H](CCCNC(=N)N)C(=O)N[C@@H](Cc1ccc(O)cc1)C(N)=O |  |
| 83.2 | 57.1 | 69.2 |  |  |  |  | CC(C)C[C@H](NC(=O)[C@H](CCCNC(=N)N)NC(=O)[C@H](Cc1ccc(O)cc1)NC(=O)[C@@H](N)CCCC[C@H](N)C(=O)N[C@@H](Cc1ccc(O)cc1)C(=O)N[C@@H](CCCNC(=N)N)C(=O)N[C@@H](CC(C)C)C(=O)N[C@@H](CCCNC(=N)N)C(=O)N[C@@H](Cc1ccc(O)cc1)C(N)=O)C(=O)N[C@@H](CCCNC(=N)N)C(=O)N[C@@H](Cc1ccc(O)cc1)C(N)=O |  |
|  | 61.5 |  |  | 4.6 | 12.7 |  | CC(C)C[C@H](NC(=O)[C@H](CCCNC(=N)N)NC(=O)[C@H](Cc1ccc(O)cc1)NC(=O)[C@H](N)CCCC[C@@H](N)C(=O)N[C@@H](Cc1ccc(O)cc1)C(=O)N[C@@H](CCCNC(=N)N)C(=O)N[C@@H](CC(C)C)C(=O)N[C@@H](CCCNC(=N)N)C(=O)N[C@@H](Cc1ccc(O)cc1)C(N)=O)C(=O)N[C@@H](CCCNC(=N)N)C(=O)N[C@@H](Cc1ccc(O)cc1)C(N)=O | 30 |
|  |  | 617 |  |  |  | 11.3 | COC(=O)[C@H](Cc1ccc(O)cc1)NC(=O)[C@H](CCCNC(=N)N)NC(=O)[C@H](CC(C)C)NC(=O)[C@H](CCCNC(=N)N)NC(=O)[C@H](Cc1ccc(O)cc1)NC(=O)[C@@H](N)CCCC[C@H](N)C(=O)N[C@@H](Cc1ccc(O)cc1)C(=O)N[C@@H](CCCNC(=N)N)C(=O)N[C@@H](CC(C)C)C(=O)N[C@@H](CCCNC(=N)N)C(=O)N[C@@H](Cc1ccc(O)cc1)C(=O)OC | 0.38 |
